{"source": "ChEMBL document CHEMBL1275441", "about": "“Effect of impaired renal function on the pharmacokinetics of tomopenem (RO4908463/CS-023), a novel carbapenem” (Antimicrob Agents Chemother, 2008)", "key": {"[1]": {"test_system": "Homo sapiens", "test": "Drug metabolism in human with creatinine clearance of => 80 ml/min assessed as RO4957463 AUC (infinity) at 1500 mg, iv administered as single dose measured after 60 mins", "format": "ADME, organism-based", "design": "dose 1500 mg, route intravenous, time infinity", "conditions": "in vivo, 1 h", "procedure,_shortened": "(§1)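 Single 1,500 mg i.v. infusion over 60 min, eight subjects per renal-function group (creatinine clearance by Cockcroft-Gault at screening). Blood was sampled predose and at 1–48 h, and the plasma was stabilized 1:1 with 0.5 M MOPS pH 6.0, kept from light and frozen at −70°C. Parent and metabolite were measured by a validated bioanalytical method. Noncompartmental analysis: t1/2 = ln2/λz from ≥3 terminal points, Cmax/Tmax from raw data, ratio = AUC∞ metabolite/parent.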"}, "[2]": {"test_system": "Homo sapiens", "test": "Drug metabolism in human with creatinine clearance of 50-79 ml/min assessed as RO4957463 AUC (infinity) at 1500 mg, iv administered as single dose measured after 60 mins", "format": "ADME, organism-based", "design": "dose 1500 mg, time infinity, route intravenous", "conditions": "in vivo, 1 h", "procedure,_shortened": "as §1"}, "[3]": {"test_system": "Homo sapiens", "test": "Drug metabolism in human with creatinine clearance of 30-49 ml/min assessed as RO4957463 AUC (infinity) at 1500 mg, iv administered as single dose measured after 60 mins", "format": "ADME, organism-based", "design": "dose 1500 mg, route intravenous, time infinity", "conditions": "in vivo, 1 h", "procedure,_shortened": "as §1"}, "[4]": {"test_system": "Homo sapiens", "test": "Ratio of RO4957463 AUC (infinity) to compound AUC (infinity) in human with creatinine clearance of 30-49 ml/min at 1500 mg, iv administered as single dose measured after 60 mins", "format": "ADME, organism-based", "conditions": "in vivo, 1 h", "procedure,_shortened": "as §1"}, "[5]": {"test": "Renal clearance in human with creatinine clearance of 50-79 ml/min at 1500 mg, iv administered as single dose after 24 hrs", "format": "ADME, organism-based, Kidney", "conditions": "in vivo, read-out: CL_renal (converted)", "procedure,_shortened": "(§2)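 Single 1,500 mg i.v. infusion over 60 min, with 8 subjects per renal-function group (CL_CR by Cockcroft-Gault at screening). Urine was collected at 0–6, 6–12 and 12–24 h, volume and pH recorded, and aliquots mixed 1:1 with 0.5 M MOPS. Samples were frozen at −70°C, protected from light, and assayed by a validated method. CL_R = A_e24/AUC₂₄.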"}, "[6]": {"test": "Renal clearance in human with creatinine clearance of =< 30 ml/min at 1500 mg, iv administered as single dose after 24 hrs", "format": "ADME, organism-based, Kidney", "conditions": "in vivo, read-out: CL_renal (converted)", "procedure,_shortened": "as §2"}, "[7]": {"test_system": "Homo sapiens", "test": "Drug excretion in human with creatinine clearance of => 80 ml/min at 1500 mg, iv administered as single dose after 24 hrs", "format": "ADME, organism-based", "conditions": "in vivo", "procedure,_shortened": "(§3)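 After a single 1,500 mg i.v. infusion over 60 min, urine was collected 0–6, 6–12 and 12–24 h post-dose, with volume and pH recorded. Aliquots were mixed 1:1 with 0.5 M MOPS, protected from light and frozen at −70°C. Parent and metabolite were assayed by a validated method. CLR = Ae24/plasma AUC24. n = 8 per group, mean ± SD.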"}, "[8]": {"test": "Dose normalized excretion in human with creatinine clearance of => 80 ml/min at 1500 mg, iv administered as single dose after 24 hrs", "format": "ADME, organism-based", "conditions": "in vivo, read-out: Activity", "procedure,_shortened": "as §3"}, "[9]": {"test": "Dose normalized excretion in human with creatinine clearance of 50-79 ml/min at 1500 mg, iv administered as single dose after 24 hrs", "format": "ADME, organism-based", "conditions": "in vivo, read-out: Activity", "procedure,_shortened": "as §3"}, "[10]": {"test": "Total clearance in healthy human at 700 mg, iv administered as single dose", "format": "ADME, organism-based", "conditions": "in vivo"}, "[11]": {"test": "Volume of distribution in healthy human at 700 mg, iv administered as single dose", "format": "ADME, organism-based", "conditions": "in vivo"}, "[12]": {"test": "Cmax in human with creatinine clearance of 50-79 ml/min at 1500 mg, iv administered as single dose measured after 60 mins", "format": "ADME, organism-based", "design": "dose 1500 mg, route intravenous", "conditions": "in vivo", "procedure,_shortened": "as §1"}, "[13]": {"test": "Cmax in human with creatinine clearance of 30-49 ml/min at 1500 mg, iv administered as single dose measured after 60 mins", "format": "ADME, organism-based", "design": "dose 1500 mg, route intravenous", "conditions": "in vivo", "procedure,_shortened": "as §1"}, "[14]": {"test": "Tmax in human with creatinine clearance of => 80 ml/min at 1500 mg, iv administered as single dose", "format": "ADME, organism-based", "conditions": "in vivo", "procedure,_shortened": "(§4)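 Eight subjects per CL_CR group (Cockcroft-Gault) received 1,500 mg i.v. over 60 min. Plasma was sampled predose and from 1 to 48 h, mixed with equal-volume 0.5 M MOPS pH 6.0, frozen at −70°C light-protected, and assayed by a validated method. Parameters were derived noncompartmentally from actual times, with T_max taken from raw data as a median and CL/V_ss as means ± SD.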"}, "[15]": {"test": "Tmax in human with creatinine clearance of 30-49 ml/min at 1500 mg, iv administered as single dose", "format": "ADME, organism-based", "conditions": "in vivo", "procedure,_shortened": "as §4"}, "[16]": {"test": "Tmax in human with creatinine clearance of =< 30 ml/min at 1500 mg, iv administered as single dose", "format": "ADME, organism-based", "conditions": "in vivo", "procedure,_shortened": "as §4"}, "[17]": {"test": "AUC (infinity) in human with creatinine clearance of => 80 ml/min at 1500 mg, iv administered as single dose measured after 60 mins", "format": "ADME, organism-based", "design": "dose 1500 mg, time infinity, route intravenous", "conditions": "plasma", "procedure,_shortened": "as §1"}, "[18]": {"test": "AUC (infinity) in human with creatinine clearance of 50-79 ml/min at 1500 mg, iv administered as single dose measured after 60 mins", "format": "ADME, organism-based", "design": "dose 1500 mg, route intravenous, time infinity", "conditions": "plasma", "procedure,_shortened": "as §1"}, "[19]": {"test": "AUC (infinity) in human with creatinine clearance of =< 30 ml/min at 1500 mg, iv administered as single dose measured after 60 mins", "format": "ADME, organism-based", "design": "dose 1500 mg, time infinity, route intravenous", "conditions": "plasma", "procedure,_shortened": "as §1"}, "[20]": {"test": "Volume of distribution at steady state in human with creatinine clearance of 50-79 ml/min at 1500 mg, iv administered as single dose measured after 60 mins", "format": "ADME, organism-based", "conditions": "in vivo, read-out: Vdss", "procedure,_shortened": "as §4"}, "[21]": {"test": "Total clearance in human with creatinine clearance of 50-79 ml/min at 1500 mg, iv administered as single dose measured after 60 mins", "format": "ADME, organism-based", "conditions": "in vivo", "procedure,_shortened": "as §4"}, "[22]": {"test": "Total clearance in human with creatinine clearance of =< 30 ml/min at 1500 mg, iv administered as single dose after 60 mins after 60 mins", "format": "ADME, organism-based", "conditions": "in vivo", "procedure,_shortened": "as §4"}, "[23]": {"test_system": "Homo sapiens", "test": "Drug metabolism in human with creatinine clearance of => 80 ml/min assessed as RO4957463 Cmax at 1500 mg, iv administered as single dose measured after 60 mins", "format": "ADME, organism-based", "design": "dose 1500 mg, route intravenous", "conditions": "in vivo, 1 h", "procedure,_shortened": "as §1"}, "[24]": {"test_system": "Homo sapiens", "test": "Drug metabolism in human with creatinine clearance of 30-49 ml/min assessed as RO4957463 Cmax at 1500 mg, iv administered as single dose measured after 60 mins", "format": "ADME, organism-based", "design": "dose 1500 mg, route intravenous", "conditions": "in vivo, 1 h", "procedure,_shortened": "as §1"}, "[25]": {"test_system": "Homo sapiens", "test": "Drug metabolism in human with creatinine clearance of =< 30 ml/min assessed as RO4957463 Cmax at 1500 mg, iv administered as single dose measured after 60 mins", "format": "ADME, organism-based", "design": "dose 1500 mg, route intravenous", "conditions": "in vivo, 1 h", "procedure,_shortened": "as §1"}, "[26]": {"test_system": "Homo sapiens", "test": "Drug metabolism in human with creatinine clearance of => 80 ml/min assessed as RO4957463 Tmax at 1500 mg, iv administered as single dose", "format": "ADME, organism-based", "conditions": "in vivo", "procedure,_shortened": "as §1"}, "[27]": {"test_system": "Homo sapiens", "test": "Drug metabolism in human with creatinine clearance of 50-79 ml/min assessed as RO4957463 Tmax at 1500 mg, iv administered as single dose measured after 60 mins", "format": "ADME, organism-based", "conditions": "in vivo, 1 h", "procedure,_shortened": "as §1"}, "[28]": {"test_system": "Homo sapiens", "test": "Drug metabolism in human with creatinine clearance of 30-49 ml/min assessed as RO4957463 Tmax at 1500 mg, iv administered as single dose", "format": "ADME, organism-based", "conditions": "in vivo", "procedure,_shortened": "as §1"}, "[29]": {"test_system": "Homo sapiens", "test": "Drug metabolism in human with creatinine clearance of =< 30 ml/min assessed as RO4957463 Tmax at 1500 mg, iv administered as single dose", "format": "ADME, organism-based", "conditions": "in vivo", "procedure,_shortened": "as §1"}, "[30]": {"test_system": "Homo sapiens", "test": "Drug metabolism in human with creatinine clearance of => 80 ml/min assessed as RO4957463 apparent half life at 1500 mg, iv administered as single dose", "format": "ADME, organism-based", "conditions": "in vivo", "procedure,_shortened": "as §1"}, "[31]": {"test_system": "Homo sapiens", "test": "Drug metabolism in human with creatinine clearance of 30-49 ml/min assessed as RO4957463 apparent half life at 1500 mg, iv administered as single dose", "format": "ADME, organism-based", "conditions": "in vivo", "procedure,_shortened": "as §1"}}, "data": [{"smiles": "C[C@@H](O)[C@H]1C(=O)N2C(C(=O)O)=C(S[C@H]3C[C@@H](C(=O)N4CC[C@H](NC(=O)CNC(=N)N)C4)N(C)C3)[C@H](C)[C@H]12", "note": "[TOMOPENEM]", "values": [{"measurement": "AUC", "setting": "[1]", "value": 18.5, "unit": "µg·h/mL"}, {"measurement": "AUC", "setting": "[2]", "value": 37.3, "unit": "µg·h/mL"}, {"measurement": "AUC", "setting": "[3]", "value": 115, "unit": "µg·h/mL"}, {"measurement": "Ratio", "setting": "[4]", "value": 0.21}, {"measurement": "CL renal at 24 h", "setting": "[5]", "value": 61.3, "unit": "mL/min"}, {"measurement": "CL renal at 24 h", "setting": "[6]", "value": 9.83, "unit": "mL/min"}, {"measurement": "Activity", "setting": "[7]", "value": 862, "unit": "mg"}, {"measurement": "dose excreted at 24 h", "setting": "[8]", "value": 57.4, "unit": "%"}, {"measurement": "dose excreted at 24 h", "setting": "[9]", "value": 72.6, "unit": "%"}, {"measurement": "clearance", "setting": "[10]", "value": 135, "unit": "mL/min"}, {"measurement": "Vd", "setting": "[11]", "value": 17, "unit": "L"}, {"measurement": "Cmax", "setting": "[12]", "value": 106, "unit": "µg/mL"}, {"measurement": "Cmax", "setting": "[13]", "value": 100, "unit": "µg/mL"}, {"measurement": "Tmax", "setting": "[14]", "value": 1, "unit": "h"}, {"measurement": "Tmax", "setting": "[15]", "value": 1, "unit": "h"}, {"measurement": "Tmax", "setting": "[16]", "value": 1.02, "unit": "h"}, {"measurement": "AUC(0-inf)", "setting": "[17]", "value": 191, "unit": "µg·h/mL"}, {"measurement": "AUC(0-inf)", "setting": "[18]", "value": 304, "unit": "µg·h/mL"}, {"measurement": "AUC(0-inf)", "setting": "[19]", "value": 1040, "unit": "µg·h/mL"}, {"measurement": "Vd", "setting": "[20]", "value": 16.2, "unit": "L"}, {"measurement": "clearance", "setting": "[21]", "value": 84.7, "unit": "mL/min"}, {"measurement": "clearance", "setting": "[22]", "value": 25.3, "unit": "mL/min"}, {"measurement": "Cmax", "setting": "[23]", "value": 3.51, "unit": "µg/mL"}, {"measurement": "Cmax", "setting": "[24]", "value": 5.24, "unit": "µg/mL"}, {"measurement": "Cmax", "setting": "[25]", "value": 9.63, "unit": "µg/mL"}, {"measurement": "Tmax", "setting": "[26]", "value": 1.01, "unit": "h"}, {"measurement": "Tmax", "setting": "[27]", "value": 1, "unit": "h"}, {"measurement": "Tmax", "setting": "[28]", "value": 5, "unit": "h"}, {"measurement": "Tmax", "setting": "[29]", "value": 13.5, "unit": "h"}, {"measurement": "t1/2", "setting": "[30]", "value": 2.98, "unit": "h"}, {"measurement": "t1/2", "setting": "[31]", "value": 8.32, "unit": "h"}]}]}
